# Rows were chosen to be rich in hits. Some 2.3% of all compounds tested hit in one or more screens of this group.
# PRMT1 inh: blocks human protein arginine methyltransferase 1 | AID 652257 | recombinant PRMT1, activity-based probe fluorescence polarization | Q99873 | inhibition, % at 2.79 µM | actives 1.3% (n = 370,000);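 active = inhibition above about 21% made by adding two undisclosed values, limit read from the data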
# Fam108B counter: counter-screen for RBBP9 inhibitors: inhibitors of mouse Fam108B | actives 0.33% (n = 300,000) | recombinant Fam108B, FP-Rh probe fluorescence polarization | AID 1947 | inhibition, % at 9.51 µM;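 active = inhibition above the screen mean inhibition plus 3 SD, computed separately per campaign, cut at about 18% in these data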;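 note: inhibitors lower polarization as less probe binds the enzyme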
# PAD4 FP inh: blocks human protein arginine deiminase 4. actives 0.41% (n = 330,000). Q9UM07. inhibition, % at 6.36 µM. recombinant PAD4, RCA probe fluorescence polarization;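 active = percent inhibition above a cutoff equal to the mean of all tested compounds plus 3 SD, cut at about 15% in these data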;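 note: 0% = PAD4 with RCA probe and DMSO and 100% = probe without PAD4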
# GSTO1 counter: GSTO1 inhibition, counter-screen for RBBP9 inhibitors. inhibition, % at 5.96 µM. actives 1.1% (n = 300,000). P78417. AID 1974. recombinant GSTO1, activity-based probe fluorescence polarization;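 active = inhibition above the campaign mean inhibition plus 3 SD, cut at about 35% in these data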;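 note: 0% = GSTO1-1 with DMSO and 100% = wells lacking GSTO1-1 enzyme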
# PME-1 inh: PME-1 (human) inhibition; Q9Y570; recombinant PME-1, FP-Rh probe fluorescence polarization; inhibition, % at 5.9 µM; actives 0.53% (n = 320,000); AID 2130;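 active = inhibition above the campaign mean of all compounds plus 3 SD, cut at about 26% in these data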;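 note: competitive labeling of PME-1 active site by serine hydrolase directed probe; 0% = PME-1 with DMSO and 100% = wells lacking PME-1 enzyme; inhibitors block probe labeling so polarization falls and inhibition rises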
# Target sequence (Q9Y570 whole entry, looked up): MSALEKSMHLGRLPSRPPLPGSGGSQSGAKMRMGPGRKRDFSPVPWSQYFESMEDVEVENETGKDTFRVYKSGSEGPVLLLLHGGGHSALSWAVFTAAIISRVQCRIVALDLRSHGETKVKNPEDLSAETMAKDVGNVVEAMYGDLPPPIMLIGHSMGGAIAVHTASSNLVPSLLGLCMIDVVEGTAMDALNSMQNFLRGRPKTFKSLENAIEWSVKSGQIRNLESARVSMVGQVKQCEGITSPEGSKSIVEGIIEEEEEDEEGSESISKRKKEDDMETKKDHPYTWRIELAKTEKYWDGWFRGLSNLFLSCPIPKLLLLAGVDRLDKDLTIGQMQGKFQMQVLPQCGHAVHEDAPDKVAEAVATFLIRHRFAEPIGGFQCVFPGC
# RBBP9 inhibitor: inhibitors of human serine hydrolase RBBP9; recombinant RBBP9, FP-Rh probe fluorescence polarization; inhibition, % at 7.94 µM; O75884; actives 0.2% (n = 220,000);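 active = inhibition above the campaign mean of all tested compounds plus 3 SD, cut at about 14% in these data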;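 note: plate controls were DMSO wells with RBBP9 for no effect and wells lacking RBBP9 protein for full effect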
# Target sequence (O75884 whole entry, looked up): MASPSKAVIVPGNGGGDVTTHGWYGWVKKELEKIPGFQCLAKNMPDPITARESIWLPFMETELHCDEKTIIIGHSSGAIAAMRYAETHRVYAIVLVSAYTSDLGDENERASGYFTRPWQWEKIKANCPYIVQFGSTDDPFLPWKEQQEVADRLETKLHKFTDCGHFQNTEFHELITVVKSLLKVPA
#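 Test system: recombinant human RBBP9. Quantity: 2.5 µM RBBP9 dispensing solution, before mixing. Detection: FP readout at 525/598 nm. Reagent: Serine-hydrolase probe FP-Rh, 375 nM pre-mixing. Measure: % inhibition. Control set: DMSO-treated enzyme wells and wells lacking RBBP9. Buffer or medium: Tris-NaCl-Pluronic buffer, pH 8.0. Times: preincubation 30 min plus labeling 45 min at 25 °C.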
# PRMT1 inh conf: PRMT1 (human) inhibition, FP confirmation; recombinant His-PRMT1, activity-based probe fluorescence polarization; actives 42% (n = 3,300); shares compounds with PRMT1 inh; inhibition, % at 2.79 µM;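 active = mean inhibition across replicates above the hit cutoff derived for the earlier primary screen, cut at about 22% in these data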
# Starred values were filed as active, the others as inactive; . = not tested or not shown.
SMILES,PRMT1 inh,Fam108B counter,PAD4 FP inh,GSTO1 counter,PME-1 inh,RBBP9 inhibitor,PRMT1 inh conf
CCCc1cc(=O)[nH]c(SCC(=O)N(C)CC(=O)Nc2ccc(C)cc2)n1,8.5,-0.8,5.2,-2.3,-6.0,-5.9,.
NNc1cc([N+](=O)[O-])cc2c1C(=O)N(Cc1ccccc1)S2=O (stereo not drawn),25.9*,10.4,0.0,8.0,9.8,-4.7,2.7
CCN(CC)S(=O)(=O)c1ccc(N/N=C/c2ccccc2OCC(=O)O)c([N+](=O)[O-])c1,8.6,5.3,-2.5,4.3,23.0,-6.5,.
Cc1ccc(S(=O)(=O)NC(=O)c2ccccc2F)cc1,-0.5,2.7,-1.8,5.6,0.5,.,.
Cc1ccc(NC(=S)NNC(=O)CSc2nnc(-c3ccc(Cl)cc3)n2C2CCCCC2)cc1,1.2,0.3,1.3,-1.8,-1.0,-7.1,.
Cc1cc(C(=O)N2CCN(Cc3ccccc3)CC2)ccc1[N+](=O)[O-],-2.6,3.5,-6.8,-2.3,-9.1,.,.
Cc1ccc(NC(=S)NC(=O)/C=C/c2ccco2)c(O)c1,27.9*,4.5,-2.8,13.0,8.9,-5.5,17.9
O=C(COc1coc(CN2CCN(c3ccccc3)CC2)cc1=O)NC1CCCCC1,2.1,-2.2,-3.2,7.2,-6.8,.,.
c1ccc(Cn2c(SCC3CCCCC3)nnc2-c2cccnc2)cc1,46.2*,.,.,.,.,.,-3.5
Cc1cc(C)c(Cn2cnc(-c3ccc([N+](=O)[O-])cc3)c2)c(C)c1,45.9*,-3.9,-9.7,0.9,3.7,-7.8,-5.8
O=C(O)Cn1c2ccccc2c2ccccc21,-3.0,4.3,1.3,4.7,-1.4,-6.2,.
OCCn1c(CSc2nnc(-c3ccco3)n2-c2ccccc2)nc2ccc(Cl)cc21,38.9*,-2.0,-2.4,1.0,0.4,-1.3,33.6*
O=C1CC(NCC2CCCO2)C(=O)N1c1ccc(F)cc1 (stereo not drawn),9.6,3.9,5.9,1.1,-4.3,0.1,.
Fc1ccc(Nc2cncc(-c3ccsc3)c2)cc1Cl,25.5*,.,.,.,.,.,1.8
CCC(CC)c1nnc(NC(=O)c2cc(C(=O)OC)cc([N+](=O)[O-])c2)s1,29.1*,7.0,1.6,-19.6,9.4,-0.9,20.3
CC(C)(C)C(=O)Nc1ccc(Sc2ccc([N+](=O)[O-])cc2)cc1,-0.7,4.2,-1.7,-3.4,1.6,-5.1,.
O=C(OCCN1C(=O)c2cccc3c(N4CCOCC4)ccc(c23)C1=O)c1cc(Cl)cc(Cl)c1,.,.,.,.,.,-9.6,.
CC(C)(C)NC(=O)C(c1ccc(C#N)cc1)n1c(=O)c(-c2ccco2)nc2ccccc21 (stereo not drawn),30.6*,.,.,.,.,.,35.8*
O=C1/C(=C/c2ccco2)SC(=S)N1C1CCS(=O)(=O)C1 (stereo not drawn),36.5*,3.9,8.7,25.9,1.6,-6.2,5.8
Cc1c(Cc2ccccc2)sc(NC(=O)Cc2ccccc2)c1C(N)=O,28.7*,0.8,-3.4,-4.3,-5.0,-3.8,3.1
Cn1cc(/C=C2\SC(=O)NC2=S)c2ccccc21,27.6*,16.1,-2.7,21.3,13.6,-4.5,4.8
Cc1ccc(Cl)cc1NC(=O)CSC(N)=O,41.3*,0.7,4.0,7.1,7.9,-5.0,99.4*
COCC(=O)Nc1cc(Cl)ccc1C,-3.4,-6.5,-0.4,4.4,-8.4,-10.2,.
CCCOC(=O)c1c(NC(=O)C2C3C=CC(C3)C2C(=O)O)sc2c1CCC(C)C2 (stereo not drawn),51.5*,-3.4,-3.1,8.4,-5.0,-7.9,3.5
Cc1ccc(CSc2nn3c(=O)c(C)nnc3s2)cc1,-1.6,1.7,0.7,4.4,0.2,7.0,.
SMILES,PRMT1 inh,Fam108B counter,PAD4 FP inh,GSTO1 counter,PME-1 inh,RBBP9 inhibitor,PRMT1 inh conf
COc1ccc(NC(=O)N2CCCC(C(=O)NCc3ccccc3F)C2)cc1 (stereo not drawn),3.5,0.3,-1.6,4.7,2.9,.,.
CN(C(=O)C=Cc1ccco1)c1ccccc1,10.3,.,.,.,.,.,.
O=C(CSc1nccn(-c2ccc(F)c(Cl)c2)c1=O)NC1CCCC1,31.9*,-2.0,-2.6,3.0,-4.3,.,38.9*
O=C(C[C@H]1C/C=C\CC[C@H](Cc2ccc(F)cc2)C(=O)OC[C@@H](Cc2c[nH]c3ccccc23)NC1=O)NCCO,-2.6,.,2.3,.,.,.,.
COC(=O)c1cc(S(=O)(=O)Nc2cccc(OC)c2)cn1C,-0.2,3.6,-1.6,-3.2,1.6,.,.
Cc1ccc(Cn2cc(/C=N/Nc3ccc([N+](=O)[O-])cn3)c3ccccc32)cc1,3.3,-0.8,-7.2,-7.8,4.3,-7.3,.
O=C1NC(=S)NC1=Cc1ccco1,63.8*,.,.,.,.,.,12.5
CCCCC(=O)Nc1ccc(NC(=O)c2ccc3c(c2)OCO3)cc1OC,0.8,3.5,-0.1,7.5,3.5,0.9,.
O=C1c2cccc3c(N4CCCCC4)ccc(c23)C(=O)N1c1ccccn1,7.7,2.9,4.2,10.1,-4.8,1.4,.
Cc1ccc2nc(N3C(=O)C(O)=C(C(=O)c4ccco4)C3c3cccs3)sc2c1 (stereo not drawn),34.5*,-8.4,-15.7,-27.4,-20.2,1.1,11.7
C/C(=N\NC(=O)c1cc(Br)ccc1O)c1cccc(NC(=O)c2ccccc2F)c1,2.2,6.8,-3.3,-15.7,-8.1,.,.
c1cncc(-c2nnc(-c3cccnc3)nn2)c1,2.1,3.4,-1.4,-2.4,-4.8,3.4,.
O=C(Nc1cccc(S(=O)(=O)Nc2ccccc2F)c1)c1ccc2ccccc2n1,43.1*,-8.5,-6.1,-11.7,-6.4,-13.3,12.1
CC(=O)CSc1cc(-c2ccccc2)nc2ncnn12,28.2*,0.3,0.5,-11.8,-4.6,-10.5,37.0*
CCOc1ccccc1C=Nc1ccccc1C(=O)Nc1ccccc1,-3.9,4.6,-0.9,0.1,9.0,-4.6,.
O=C(CSc1nccc(=O)[nH]1)Nc1ccc(F)c(Cl)c1,41.9*,13.6,2.9,-8.5,-7.9,-5.4,30.5*
Cc1ccc(/C=C2\C(=O)NC(=O)N2C)o1,35.5*,1.1,-1.7,1.5,6.1,.,37.1*
NS(=O)(=O)c1ccc(NCc2c(F)cccc2Cl)cc1,-1.6,.,.,.,.,9.4,.
N#Cc1ccccc1Sc1ccccc1C(=O)OCC(=O)NC1CCS(=O)(=O)C1 (stereo not drawn),-0.8,3.5,-2.1,-0.2,-1.6,-3.6,.
O=c1c2c([N+](=O)[O-])cc([N+](=O)[O-])cc2sn1Cc1ccccc1,95.8*,3.8,0.9,-3.4,10.8,.,96.5*
COc1ccc(N2CSC3=C(C#N)C(c4cc(OC)c(OC)cc4OC)CC(=O)N3C2)c(OC)c1 (stereo not drawn),39.4*,8.9,-9.1,38.7*,0.8,5.0,62.9*
CN(C)S(=O)(=O)c1cccc(N=C2NN=C(c3ccccc3)CS2)c1,54.4*,2.7,-0.1,8.1,10.3,-5.0,39.1*
Cc1nc2scc(-c3cccs3)c2c(=O)[nH]1,-0.5,9.7,0.7,-2.9,-0.7,0.1,.
Nc1nc(SCc2ccc(Cl)cc2)ns1,-1.9,-0.1,5.6,6.0,-1.9,-5.2,.
OC(CNC1CCCC1)COc1c(F)cc(Br)cc1F (stereo not drawn),-1.7,-4.2,-1.5,1.7,-6.1,8.6,.

# Bioassay records from PubChem.
